The text below walks through data of ChEMBL document CHEMBL1135810, “Water-soluble, core-modified porphyrins as novel, longer-wavelength-absorbing sensitizers for photodynamic therapy. II. Effects of core heteroatoms and meso-substituents on biological activity” (J Med Chem, 2002).

The subject of the test is Colon 26. As to the kind of experiment: Effective concentration required to give 50% cell kill with 4 J/cm**2 of light.(Dark and light induced toxicity towards murine colon carcinoma cell line(COLO-26 cells)). Type of test: functional, cell-based. Conditions: Mus musculus, Colon 26, light or radiation study. The method in brief: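 Colo-26 mouse colon carcinoma cells grown in RPMI 1640 with 10% fetal calf serum at 37 °C, 5% CO2, plated at 5×10^3 cells/well the evening before. Cells were PBS-washed, then kept 24 h at 37 °C in the dark with graded sensitizer in HBSS, washed, and irradiated in PBS with filtered 590–800 nm light (methods state 570–800 nm) to 4 J cm-2. Dark controls were not irradiated. After 24 h in growth medium, MTT survival was read, and EC50 was taken from surviving fraction vs concentration.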

The structures appear in SMILES notation. Bounds are passed on as bounds.

As for `O=C(O)COc1ccc(-c2c3nc(c(-c4ccc(F)cc4)c4ccc(s4)c(-c4ccc(F)cc4)c4nc(c(-c5ccc(OCC(=O)O)cc5)c5ccc2s5)C=C4)C=C3)cc1`, the EC50 is 430 nM.

Regarding `O=S(=O)(O)c1ccc(-c2c3nc(c(-c4ccc(F)cc4)c4ccc([se]4)c(-c4ccc(F)cc4)c4nc(c(-c5ccc(S(=O)(=O)O)cc5)c5ccc2[se]5)C=C4)C=C3)cc1`, the midpoint of the response, the EC50, lay at 7900 nM. Then `Cc1ccc(-c2c3nc(c(-c4ccc(S(=O)(=O)O)cc4)c4ccc(s4)c(-c4ccc(S(=O)(=O)O)cc4)c4nc(c(-c5ccc(C)cc5S(=O)(=O)O)c5ccc2s5)C=C4)C=C3)c(S(=O)(=O)O)c1`, with 12000 nM. Consider `O=S(=O)(O)c1ccc(-c2c3nc(c(-c4ccc(S(=O)(=O)O)cc4)c4ccc(s4)c(-c4ccc(S(=O)(=O)O)cc4)c4nc(c(-c5ccc(S(=O)(=O)O)cc5)c5ccc2s5)C=C4)C=C3)cc1`, for which a half-maximal effect (EC50) was put at 30000 nM. In turn, `O=C(O)COc1ccc(-c2c3nc(c(-c4ccccc4)c4ccc(s4)c(-c4ccccc4)c4nc(c(-c5ccc(OCC(=O)O)cc5)c5ccc2s5)C=C4)C=C3)cc1` displayed an EC50 of 150 nM. As for `CN(C)c1ccc(-c2c3nc(c(-c4ccc(S(=O)(=O)O)cc4)c4ccc(s4)c(-c4ccc(S(=O)(=O)O)cc4)c4nc(c(-c5ccc(N(C)C)cc5)c5ccc2s5)C=C4)C=C3)cc1`, the figure is 640 nM; as for `O=S(=O)(O)c1ccc(-c2c3nc(c(-c4ccc(S(=O)(=O)O)cc4)c4ccc([nH]4)c(-c4ccc(S(=O)(=O)O)cc4)c4ccc(s4)c(-c4ccc(S(=O)(=O)O)cc4)c4nc2C=C4)C=C3)cc1`, over 100000 nM.

`O=S(=O)(O)c1ccc(-c2c3nc(c(-c4ccc(C(F)(F)F)cc4)c4ccc(s4)c(-c4ccc(C(F)(F)F)cc4)c4nc(c(-c5ccc(S(=O)(=O)O)cc5)c5ccc2s5)C=C4)C=C3)cc1`: the EC50 was over 100000 nM.

For `O=S(=O)(O)c1ccc(-c2c3nc(c(-c4ccc(F)cc4)c4ccc(s4)c(-c4ccc(F)cc4)c4nc(c(-c5ccc(S(=O)(=O)O)cc5)c5ccc2[se]5)C=C4)C=C3)cc1`, the EC50 worked out at 2100 nM.

With `O=S(=O)(O)c1ccc(-c2c3nc(c(-c4ccc(F)cc4)c4ccc(s4)c(-c4ccc(F)cc4)c4nc(c(-c5ccc(S(=O)(=O)O)cc5)c5ccc2[nH]5)C=C4)C=C3)cc1`, the half-maximal effective concentration (EC50) amounted to 2100 nM.

As to `O=S(=O)(O)c1ccc(-c2c3nc(c(-c4ccc(F)cc4)c4ccc(s4)c(-c4ccc(F)cc4)c4nc(c(-c5ccc(S(=O)(=O)O)cc5)c5ccc2s5)C=C4)C=C3)cc1`, a half-maximal response (EC50) required 1600 nM. This EC50 and that of the molecule before are within 1.5-fold of each other. Consider `O=S(=O)(O)c1ccc(-c2c3nc(c(-c4ccc(S(=O)(=O)O)cc4)c4ccc([nH]4)c(-c4ccc(S(=O)(=O)O)cc4)c4ccc([nH]4)c(-c4ccc(S(=O)(=O)O)cc4)c4nc2C=C4)C=C3)cc1`, for which the EC50 is 125000 nM. As for `O=S(=O)(O)c1ccc(-c2c3nc(c(-c4ccc(F)cc4)c4ccc([se]4)c(-c4ccc(F)cc4)c4nc(c(-c5ccc(S(=O)(=O)O)cc5)c5ccc2s5)C=C4)C=C3)cc1`, the figure is 1200 nM; as for `O=S(=O)(O)c1ccc(-c2c3nc(c(-c4ccc(S(=O)(=O)O)cc4)c4ccc([se]4)c(-c4ccc(S(=O)(=O)O)cc4)c4nc(c(-c5ccc(S(=O)(=O)O)cc5)c5ccc2[se]5)C=C4)C=C3)cc1`, over 100000 nM.

Usually EC50 stands for the concentration needed to bring the measured effect to its halfway point. A lower EC50 goes with an effect from little substance.
